# From ChEMBL document CHEMBL4689842, “EUbOPEN Chemogenomics Library wave 1” (2021)
# Tested on: HEK-293T
# Experiment: Multiplex assay against HEK293T;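 for Population Tubulin-Different-Phenotype (%): share of the cells with healthy nuclei that show this phenotype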
# Assay type: toxicity, cell-based
# Conditions: human
# Outline: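 With compound added, live cells were imaged on a CQ1 microscope at 37°C and 5% CO2; staining with Hoechst33342, BioTracker Green Microtubule Cytoskeleton Dye, MitoTracker Red and Annexin V Alexa Fluor 680 had been done at seeding. The CellPathfinder machine-learning gating scheme split cells into Hoechst high-intensity objects or normal cells, normal cells into healthy, pyknosed or fragmented nuclei, and pyknosed cells into mitotic or apoptotic. The tubulin, mitochondrial-mass and membrane-permeability phenotypes are per cents of healthy-nucleus cells.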
# [1] = 12 h, 1 µM, compound concentration 1 uM, replicate 1
# [2] = 12 h, 1 µM, compound concentration 1 uM, replicate 2
# [3] = 12 h, 10 µM, compound concentration 10 uM, replicate 1
# [4] = 12 h, 10 µM, compound concentration 10 uM, replicate 2
# [5] = 24 h, 1 µM, compound concentration 1 uM, replicate 1
# [6] = 24 h, 1 µM, compound concentration 1 uM, replicate 2
# [7] = 24 h, 10 µM, compound concentration 10 uM, replicate 1
# [8] = 24 h, 10 µM, compound concentration 10 uM, replicate 2
# [9] = 48 h, 1 µM, compound concentration 1 uM, replicate 1
# [10] = 48 h, 1 µM, compound concentration 1 uM, replicate 2
# [11] = 48 h, 10 µM, compound concentration 10 uM, replicate 1
# [12] = 48 h, 10 µM, compound concentration 10 uM, replicate 2
compound,measurement,setting,value
CC(C)OC(=O)N1CCC(Oc2ncnc3c2cnn3-c2ccc(S(C)(=O)=O)cc2F)CC1,Population Apoptotic (%),[1],57%
same,Population Fragmented Nuclei (%),[1],8%
same,Population Healthy Nuclei (%),[1],35%
same,Population Hoechst High Intensity Objects (%),[1],14%
same,Population Membrane Permeable-Phenotype (%),[1],4%
same,Population Mitochondria Different-Phenotype (%),[1],80%
same,Population Mitotic Cells (%),[1],42%
same,Population Normal (%),[1],85%
same,Population Pyknosed Nuclei (%),[1],56%
same,Population Tubulin-Different-Phenotype (%),[1],39%
same,Total Cell Count,[1],225
same,Population Apoptotic (%),[2],12%
same,Population Fragmented Nuclei (%),[2],5%
same,Population Healthy Nuclei (%),[2],49%
same,Population Hoechst High Intensity Objects (%),[2],4%
same,Population Membrane Permeable-Phenotype (%),[2],5%
same,Population Mitochondria Different-Phenotype (%),[2],11%
same,Population Mitotic Cells (%),[2],87%
same,Population Normal (%),[2],95%
same,Population Pyknosed Nuclei (%),[2],44%
same,Population Tubulin-Different-Phenotype (%),[2],9%
same,Total Cell Count,[2],220
same,Population Apoptotic (%),[3],53%
same,Population Fragmented Nuclei (%),[3],16%
same,Population Healthy Nuclei (%),[3],32%
same,Population Hoechst High Intensity Objects (%),[3],18%
same,Population Membrane Permeable-Phenotype (%),[3],6%
same,Population Mitochondria Different-Phenotype (%),[3],93%
same,Population Mitotic Cells (%),[3],46%
same,Population Normal (%),[3],81%
same,Population Pyknosed Nuclei (%),[3],51%
same,Population Tubulin-Different-Phenotype (%),[3],61%
same,Total Cell Count,[3],186
same,Population Apoptotic (%),[4],5%
same,Population Fragmented Nuclei (%),[4],5%
same,Population Healthy Nuclei (%),[4],45%
same,Population Hoechst High Intensity Objects (%),[4],3%
same,Population Membrane Permeable-Phenotype (%),[4],8%
same,Population Mitochondria Different-Phenotype (%),[4],15%
same,Population Mitotic Cells (%),[4],94%
same,Population Normal (%),[4],96%
same,Population Pyknosed Nuclei (%),[4],49%
same,Population Tubulin-Different-Phenotype (%),[4],20%
same,Total Cell Count,[4],220
same,Population Apoptotic (%),[5],51%
same,Population Fragmented Nuclei (%),[5],11%
same,Population Healthy Nuclei (%),[5],39%
same,Population Hoechst High Intensity Objects (%),[5],15%
same,Population Membrane Permeable-Phenotype (%),[5],4%
same,Population Mitochondria Different-Phenotype (%),[5],58%
same,Population Mitotic Cells (%),[5],48%
same,Population Normal (%),[5],84%
same,Population Pyknosed Nuclei (%),[5],48%
same,Population Tubulin-Different-Phenotype (%),[5],35%
same,Total Cell Count,[5],254
same,Population Apoptotic (%),[6],11%
same,Population Fragmented Nuclei (%),[6],7%
same,Population Healthy Nuclei (%),[6],62%
same,Population Hoechst High Intensity Objects (%),[6],3%
same,Population Membrane Permeable-Phenotype (%),[6],9%
same,Population Mitochondria Different-Phenotype (%),[6],11%
same,Population Mitotic Cells (%),[6],88%
same,Population Normal (%),[6],96%
same,Population Pyknosed Nuclei (%),[6],29%
same,Population Tubulin-Different-Phenotype (%),[6],16%
same,Total Cell Count,[6],277
same,Population Apoptotic (%),[7],46%
same,Population Fragmented Nuclei (%),[7],13%
same,Population Healthy Nuclei (%),[7],38%
same,Population Hoechst High Intensity Objects (%),[7],18%
same,Population Membrane Permeable-Phenotype (%),[7],1%
same,Population Mitochondria Different-Phenotype (%),[7],75%
same,Population Mitotic Cells (%),[7],53%
same,Population Normal (%),[7],81%
same,Population Pyknosed Nuclei (%),[7],48%
same,Population Tubulin-Different-Phenotype (%),[7],67%
same,Total Cell Count,[7],194
same,Population Apoptotic (%),[8],3%
same,Population Fragmented Nuclei (%),[8],4%
same,Population Healthy Nuclei (%),[8],65%
same,Population Hoechst High Intensity Objects (%),[8],3%
same,Population Membrane Permeable-Phenotype (%),[8],4%
same,Population Mitochondria Different-Phenotype (%),[8],22%
same,Population Mitotic Cells (%),[8],96%
same,Population Normal (%),[8],96%
same,Population Pyknosed Nuclei (%),[8],30%
same,Population Tubulin-Different-Phenotype (%),[8],29%
same,Total Cell Count,[8],268
same,Population Apoptotic (%),[9],59%
same,Population Fragmented Nuclei (%),[9],14%
same,Population Healthy Nuclei (%),[9],48%
same,Population Hoechst High Intensity Objects (%),[9],16%
same,Population Membrane Permeable-Phenotype (%),[9],5%
same,Population Mitochondria Different-Phenotype (%),[9],21%
same,Population Mitotic Cells (%),[9],40%
same,Population Normal (%),[9],83%
same,Population Pyknosed Nuclei (%),[9],36%
same,Population Tubulin-Different-Phenotype (%),[9],25%
same,Total Cell Count,[9],312
same,Population Apoptotic (%),[10],5%
same,Population Fragmented Nuclei (%),[10],8%
same,Population Healthy Nuclei (%),[10],79%
same,Population Hoechst High Intensity Objects (%),[10],3%
same,Population Membrane Permeable-Phenotype (%),[10],3%
same,Population Mitochondria Different-Phenotype (%),[10],4%
same,Population Mitotic Cells (%),[10],94%
same,Population Normal (%),[10],96%
same,Population Pyknosed Nuclei (%),[10],11%
same,Population Tubulin-Different-Phenotype (%),[10],17%
same,Total Cell Count,[10],463
same,Population Apoptotic (%),[11],50%
same,Population Fragmented Nuclei (%),[11],18%
same,Population Healthy Nuclei (%),[11],41%
same,Population Hoechst High Intensity Objects (%),[11],16%
same,Population Membrane Permeable-Phenotype (%),[11],3%
same,Population Mitochondria Different-Phenotype (%),[11],60%
same,Population Mitotic Cells (%),[11],49%
same,Population Normal (%),[11],83%
same,Population Pyknosed Nuclei (%),[11],39%
same,Population Tubulin-Different-Phenotype (%),[11],53%
same,Total Cell Count,[11],237
same,Population Apoptotic (%),[12],11%
same,Population Fragmented Nuclei (%),[12],5%
same,Population Healthy Nuclei (%),[12],82%
same,Population Hoechst High Intensity Objects (%),[12],3%
same,Population Membrane Permeable-Phenotype (%),[12],4%
same,Population Mitochondria Different-Phenotype (%),[12],3%
same,Population Mitotic Cells (%),[12],88%
same,Population Normal (%),[12],96%
same,Population Pyknosed Nuclei (%),[12],11%
same,Population Tubulin-Different-Phenotype (%),[12],23%
same,Total Cell Count,[12],480
